The source of these data is paper PMC11193445 (International Journal of Nanomedicine, 2024).

For the assay, the system named is MDA-MB-231 cells. As to the kind of experiment: Dox intracellular localization by confocal microscopy. In kind it is cell-based, human. To be noted: free Dox 7.5 µM, NF-Dox 50 µM (7.5 µM of Dox), 1 h, 37 °C. In short, it runs like this:
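MDA-MB-231 cells were seeded on coverslips at 5×10^4 cells/well and grown 24 h. They were exposed 1 h at 37 °C, washed twice in PBS, fixed 10 min in ice-cold 4% PFA, and mounted in DAPI-containing antifade. Intrinsic Dox fluorescence (RFP channel) and DAPI nuclei were imaged with a 63× oil objective. Images represent three separate experiments.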

For the compound `COc1cccc2c1C(=O)c1c(O)c3c(c(O)c1C2=O)C[C@@](O)(C(=O)CO)C[C@@H]3O[C@H]1C[C@H](N)[C@H](O)[C@H](C)O1` [Dox, Doxorubicin], the “Dox cellular uptake and localization (confocal, red fluorescence)” value is “not significant”.
